From ChEMBL document CHEMBL1150591, “Structure and absolute stereochemistry of hectochlorin, a potent stimulator of actin assembly” (J Nat Prod, 2002)
The source made the active and inactive calls. The rule behind the calls is not given here.

Legend:
[1] = tested on: Escherichia coli; test: Antimicrobial activity against Escherichia coli ATCC 1775 by standard paper sensitivity disk-agar plate method; type: functional, organism-based
Summary of the method: (§1)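 Paper disks of 6 mm diameter placed on seeded agar plates; activity assessed by standard disk-agar sensitivity method.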

[2] = tested on: CA46; test: Cell cycle arrest in human CA46 cells assessed as accumulation at G2/M phase at 0.2 uM after 24 hrs using propidium iodide labeling by flow cytometry; type: functional
[3] = tested on: Candida albicans; test: Antimicrobial activity against Candida albicans ATCC 14053 at 10 ug/disk by standard paper sensitivity disk-agar plate method; type: functional; details: read-out: IZ
Summary of the method: (§2)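 Agar disk diffusion with paper disks 6 mm in diameter, dose per disk as in line.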

[4] = Antiproliferative activity against human NCI60 cells; type: functional
[5] = species on record: Oryctolagus cuniculus; test: Displacement of FITC-phalloidin from rabbit muscle actin polymer pretreated prior to FITC-phalloidin addition by fluorescence analysis; details: Muscle tissue
[6] = species on record: Oryctolagus cuniculus; test: Stimulation of rabbit muscle actin polymerization assessed as light scattering at 10 to 50 uM by fluorimetry; details: Muscle tissue
Summary of the method: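 90° light scattering at 400 nm, 22 °C. Background read for 3 min, then drug in DMSO added, mixed, and followed about 15 min. PIB (2.5 M KCl, 100 mM MgCl2, 50 mM ATP) used as reference inducer.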

[7] = tested on: Pseudomonas aeruginosa; test: Antimicrobial activity against Pseudomonas aeruginosa ATCC 10145 by standard paper sensitivity disk-agar plate method; type: functional, organism-based; summary of the method: as §1
[8] = tested on: Staphylococcus aureus; test: Antimicrobial activity against Staphylococcus aureus ATCC 12600 by standard paper sensitivity disk-agar plate method; type: functional, organism-based; summary of the method: as §1
[9] = tested on: PtK2; test: Effect on actin cytoskeleton in rat kangaroo PtK2 cells assessed as thickening in microfilament at 1.0 uM after 24 hrs by immunofluorescence analysis relative to untreated control; type: functional, cell-based; details: Potorous tridactylus
Summary of the method: (§3)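 PtK2 cells were treated 24 h at 37 °C, then stained with FITC-anti-β-actin antibody (clone Ac-15) and DAPI. Cells were viewed under a 40× oil objective. FITC-phalloidin staining was also used.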

[10] = tested on: PtK2; test: Effect on actin cytoskeleton in rat kangaroo PtK2 cells assessed as thickening in microfilament at 0.3 uM after 24 hrs by immunofluorescence analysis relative to untreated control; type: functional, cell-based; details: Potorous tridactylus; summary of the method: as §3
[11] = Stimulation of rabbit muscle actin polymerization by centrifugation assay; type: tissue-based, Oryctolagus cuniculus, Muscle tissue
Summary of the method: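 Purified rabbit muscle actin with drug under nonpolymerizing conditions (no exogenous K+). Polymer was separated by centrifugation and supernatant protein measured. EC50 is the concentration reducing supernatant protein by 50% compared with a drug-free control. Three independent experiments were averaged. Total incubation plus processing time was 2.5 h.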

[12] = species on record: Oryctolagus cuniculus; test: Stimulation of rabbit muscle actin polymerization by electron microscopy; details: Muscle tissue
Summary of the method: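 Samples of purified rabbit muscle actin with drug were examined by electron microscopy for filaments, in parallel with K+-induced controls. Low-speed centrifugation (20000g, 30 min, 22 °C) was used to test for bundled polymer.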

[13] = tested on: CA46; test: Ratio of IC50 for rat kangaroo Ptk2 cells to IC50 for human CA46 cells
[14] = tested on: CA46; test: Antiproliferative activity against human CA46 cells after 24 hrs; type: functional, cell-based; details: CA46, 24 h
Summary of the method: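 CA46 Burkitt lymphoma cells are a suspension line. They were grown 24 h at 37 °C with drug, and cell number was the read-out. IC50 is the concentration giving 50% growth inhibition.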

[15] = tested on: Salmonella enterica subsp. enterica; test: Antimicrobial activity against Salmonella choleraesuis subsp. choleraesuis ATCC 14028 by standard paper sensitivity disk-agar plate method; type: functional, organism-based; summary of the method: as §1
[16] = Antiproliferative activity against rat kangaroo PtK2 cells after 48 hrs; type: cell-based; details: Potorous tridactylus, PtK2, 48 h
Summary of the method: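 PtK2 kidney cells (Potorous tridactylis) are an attached line. They were exposed to drug for 48 h, and cell protein was the read-out of growth. IC50 was taken from the concentration response.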

[17] = tested on: PtK2; test: Effect on actin cytoskeleton in rat kangaroo PtK2 cells assessed as increase in binucleated cells at 0.3 to 3 uM after 24 hrs by immunofluorescence analysis; type: functional, cell-based; details: Potorous tridactylus; summary of the method: as §3
[18] = tested on: Candida albicans; test: Antimicrobial activity against Candida albicans ATCC 14053 at 100 ug/disk by standard paper sensitivity disk-agar plate method; type: functional; details: read-out: IZ; summary of the method: as §2
[19] = tested on: PtK2; test: Effect on actin cytoskeleton in rat kangaroo PtK2 cells assessed as hairy appearance at 3 uM after 24 hrs by immunofluorescence analysis; type: functional, cell-based; details: Potorous tridactylus; summary of the method: as §3
[20] = tested on: PtK2; test: Effect on actin cytoskeleton in rat kangaroo PtK2 cells assessed as hairy appearance at 10 uM after 24 hrs by immunofluorescence analysis; type: functional, cell-based; details: Potorous tridactylus; summary of the method: as §3
[21] = tested on: PtK2; test: Effect on actin cytoskeleton in rat kangaroo PtK2 cells assessed as increase in binucleated cells at 1 to 10 uM after 24 hrs by immunofluorescence analysis; type: functional, cell-based; details: Potorous tridactylus; summary of the method: as §3
[22] = Displacement of FITC-phalloidin from rabbit muscle actin polymer after 1 hr by fluorescence analysis; type: tissue-based, Oryctolagus cuniculus, Muscle tissue
Summary of the method: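 Rabbit muscle actin and FITC-phalloidin were incubated 1 h at 22 °C in monomer buffer with 2 µL PIB per 100 µL. Drugs in DMSO were added for another 1 h at 22 °C, then the mixture was centrifuged and supernatant fluorescence read. EC50 is the concentration giving 50% of the maximal phalloidin-induced increase.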

[23] = tested on: Bacillus subtilis; test: Antimicrobial activity against Bacillus subtilis ATCC 6051 by standard paper sensitivity disk-agar plate method; type: functional, organism-based
Summary of the method: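 Paper disk on agar, disk diameter 6 mm.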

[24] = tested on: PtK2; test: Effect on actin cytoskeleton in rat kangaroo PtK2 cells assessed as retracted cytoplasm and spiky appearance at 3 uM after 24 hrs by immunofluorescence analysis; type: functional, cell-based; details: Potorous tridactylus; summary of the method: as §3
[25] = tested on: PtK2; test: Effect on actin cytoskeleton in rat kangaroo PtK2 cells assessed as reorganization and hypernucleation of actin assembly at 0.03 uM after 24 hrs by immunofluorescence analysis; type: functional, cell-based; details: Potorous tridactylus; summary of the method: as §3
[26] = tested on: CA46; test: Cell cycle arrest in human CA46 cells assessed as accumulation at G2/M phase at 1.0 uM after 24 hrs using propidium iodide labeling by flow cytometry; type: functional
Summary of the method: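 CA46 human Burkitt lymphoma cells were treated with the drug for 24 h. Cellular DNA content was then labelled with propidium iodide and measured by flow cytometry. The read-out was the percentage of cells in G2/M phase, compared against an untreated control.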

| SMILES | Activity [6] | Activity [9] | Activity [10] | EC50 [11] [nM] | IC50 [14] [nM] | IC50 [16] [nM] | Activity [17] | Activity [19] | Activity [20] | Activity [21] | EC50 [22] [nM] | other results |
| --- | --- | --- | --- | --- | --- | --- | --- | --- | --- | --- | --- | --- |
| CC(=O)O[C@@H]1c2nc(cs2)C(=O)O[C@@H](CCCC(C)(Cl)Cl)[C@H](C)C(=O)O[C@@H](C(C)(C)O)c2nc(cs2)C(=O)OC1(C)C [HECTOCHLORIN] | Active | Active | Active | 20000 | 20 | 300 | Active | Active | Active | Active | > 60000 | Activity [1]: inactive; Activity [2]: 37%; zone of inhibition at 10 µg/disc [3]: 11 mm; GI50 [4]: 5100 nM; Activity [5]: inactive; Activity [7]: inactive; Activity [8]: inactive; Activity [12]: inactive; Ratio IC50 [13]: 10; Activity [15]: inactive; zone of inhibition at 100 µg/disc [18]: 16 mm; Activity [23]: inactive |
| C/C1=C\[C@H](C)C[C@H](C)OC(=O)C[C@H](c2ccc(O)cc2)NC(=O)[C@@H](Cc2c(Br)[nH]c3ccccc23)N(C)C(=O)[C@H](C)NC(=O)[C@@H](C)C1 [JASPAMIDE] | Active |  |  |  | 30 | 300 | Active |  |  | Active | 6500 | Activity [24]: Active; Activity [25]: Active |
| CC(C)[C@@H]1NC(=O)CNC(=O)[C@@H]2CSC(=N2)[C@H](C(C)(C)O)OC(=O)C(C)(C)[C@H](CCCC(C)(Cl)Cl)OC(=O)c2csc1n2 [LYNGBYABELLIN B] |  | Active | Active | > 50000 | 100 | 1000 | Active | Active | Active | Active |  | Activity [26]: 28% |
